TAAR1 antagonist: human TAAR1 antagonism; Q96RJ0; CHO RD-HGA16 TAAR1, Fluo-8 calcium fluorescence, antagonist; inhibition, % at 3 µM; hit rate 1.5% among 360,000; AID 624466;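 active = inhibition above a per-plate cutoff, the mean inhibition of test compounds on that plate plus 3 SD, cut at about 49% in these data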
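System: CHO RD-HGA16 cells bearing hTAAR1. Reagent: EC80 β-phenethylamine stimulus. Schedule: seeding 17-24 h prior, 75-min 37 °C, 30-min RT dye loading. Signal: Fluo-8 intracellular calcium dye fluorescence, real-time kinetic reads. Read-out: % inhibition from peak post-agonist over basal fluorescence ratio. Benchmarks: vehicle wells and EC80 agonist wells. Replicates: n of 1.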
OX1R antag-1: blocks the human orexin 1 receptor. OX1R-expressing cells, FRET antagonist read-out. AID 485270. hit rate 1.8% among 330,000. inhibition, % at 6.6 µM; in the data active = inhibition mostly above about 38%, no sharp cut-off; inactive = mostly below about 40%
Target sequence (O43613 whole entry, looked up): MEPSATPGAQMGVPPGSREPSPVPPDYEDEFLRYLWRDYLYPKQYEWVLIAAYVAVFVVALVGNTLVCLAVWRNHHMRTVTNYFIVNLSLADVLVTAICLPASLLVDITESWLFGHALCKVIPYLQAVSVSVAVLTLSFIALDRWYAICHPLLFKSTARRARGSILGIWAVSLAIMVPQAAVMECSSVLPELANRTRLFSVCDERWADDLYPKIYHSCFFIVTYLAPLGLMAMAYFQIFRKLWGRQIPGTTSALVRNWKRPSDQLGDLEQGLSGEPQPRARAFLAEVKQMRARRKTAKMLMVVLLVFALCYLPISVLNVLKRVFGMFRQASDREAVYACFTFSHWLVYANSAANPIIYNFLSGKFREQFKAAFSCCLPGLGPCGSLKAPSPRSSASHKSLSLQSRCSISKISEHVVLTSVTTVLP
GPR7 antagonist: antagonists of human GPR7 (neuropeptides B/W receptor 1); inhibition, % at 4.4 µM; AID 1861; P48145; GPR7-expressing cells, fluorescence antagonist assay; hit rate 1.1% among 290,000; in the data active = inhibition above about 16%, passing the limit was not always enough;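 note: cells stimulated with the agonist NPW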
TAAR1 agonist: agonists of human TAAR1. activation, % at 3 µM. hit rate 0.99% among 360,000. CHO RD-HGA16 TAAR1, Fluo-8 calcium fluorescence; vehicle wells 0%, saturating PEA agonist 100%. AID 624467;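 active = activation above the mean activation of all test compounds in the run plus 3 SD, cut at about 38% in these data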
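Repeats: no replicates (n 1) | Material: CHO-derived RD-HGA16 cells with stable Gα16 and human TAAR1 | Technique: Kinetic Fluo-8 calcium fluorescence | Schedule: 17-24 h seeding, 75 min 37 °C dye, 30 min RT | Evaluation: % activation from peak over basal fluorescence ratio, DMSO-to-PEA scaled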
OX1R antag-2: human HCRTR1 antagonism; inhibition, % at 5 µM; hit rate 0.43% among 330,000; CHO/OX1R cells, Fluo-8 calcium fluorescence, orexin A; O43613;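 active = inhibition above its plate's threshold, mean inhibition of all tested compounds on the plate plus 3 SD, cut at about 37% in these data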
CHO parental Ca: signal in parental CHO cells, OX1R antagonist counter-screen | inhibition, % at 5.6 µM | hit rate 0.63% among 330,000 | parental CHO-K1, ATP-induced calcium, Fluo-8 fluorescence;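 active = inhibition above that plate's mean sample inhibition plus 3 SD, cut at about 26% in these data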
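Material – parental CHO cells · Reagent – ATP stimulus · Compound – single nominal dose of 5.6 µM per compound · Detection – Fluo-8 fluorescence · Read-out basis – percent inhibition of calcium signal · Controls – ATP-challenged DMSO wells low, unchallenged DMSO wells high · Repeats – no replicates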
Hits are given with their value; . = inactive; / = not tested or not shown; + = active, no number. Shown are actives, neighbours in structure and some others; about 4.5% of the full set was active somewhere.

SMILES	TAAR1 antagonist	OX1R antag-1	GPR7 antagonist	TAAR1 agonist	OX1R antag-2	CHO parental Ca
O=C(CNC1CCCCCC1)Nc1ccc(N2CCCC2)cc1	/	.	.	/	.	.
O=C(CC1C[C@H](C(=O)N2CCOCC2)[C@@]2(CCC3CCCC3)c3[nH]c4ccccc4c3CCN2C1=O)NCc1cccc(C(F)(F)F)c1 (some centres undefined)	.	/	/	.	/	/
CC(=O)c1ccccc1OCC(=O)Nc1cccc(S(=O)(=O)N2CCCC2)c1	.	.	/	.	.	.
O=C(COC(=O)Cc1ccc([N+](=O)[O-])cc1)NCc1ccc2c(c1)OCO2	.	.	/	.	.	.
COCCNS(=O)(=O)c1ccc2c(c1)C(=O)c1cc(S(=O)(=O)NCCOC)ccc1-2	.	66	.	.	.	.
COc1ccc(-c2ccc3c(c2)S(=O)(=O)c2cccc(C(=O)NC[C@@H]4CCCO4)c2C3=O)cc1OC	57.4	37.4	/	.	.	.
CC(C)N(Cc1ccccc1)C(=O)CN1c2cccc3cccc(c23)S1(=O)=O	.	39	/	.	.	.
Cc1nn(CCN)c(C)c1Cl	58	.	.	91	.	.
COC(=O)c1ccccc1-c1c2ccc(=N)cc-2oc2cc(N)ccc12	105	30	/	+	112	102
COc1ccc2cc(C3CC=C(CO)CN3S(=O)(=O)c3ccccc3[N+](=O)[O-])n(C(=O)OC(C)(C)C)c2c1 (centres undefined)	50.0	/	/	.	/	/
O=C(NCCN1CCN(Cc2ccc([N+](=O)[O-])cc2)CC1)C(=O)Nc1ccccc1	.	.	.	.	.	.
CN[C@H]1C[C@H]2c3[nH]c4c(-c5ccccc5)cccc4c3CCN2C[C@H]1[C@H](C)O	.	/	/	.	/	/
O=C(Nc1cccc([N+](=O)[O-])c1)c1ccncc1	.	66	.	.	.	.
Cn1cccc1/C=C(\C#N)c1ccccc1	.	.	.	.	.	.
O=C(NC[C@@H]1CCCO1)c1cccc2c1C(=O)c1ccc(Cl)cc1S2(=O)=O	.	44.9	/	.	.	.
C=CCOC(=O)C1=C(C)NC(SCC(=O)Nc2nccs2)=C(C#N)C1c1ccc(Cl)cc1 (centres undefined)	.	.	.	.	.	.
CCOC(=O)[C@]12CCCC=C1N(Cc1ccco1)C(=O)[C@H](CC(=O)NCc1cccc3ccccc13)C2	50	/	/	.	/	/
COc1ccc2sc(-c3ccc(S(C)(=O)=O)cc3)c(C(=O)NCCc3c[nH]c4ccccc34)c2c1	58	.	/	.	.	.
O=C(Cn1cccc1C(=O)c1ccccc1)NCc1cccc(Cl)c1	.	.	.	.	.	.
CC(=O)c1cccc(NC(=O)CSc2ccc(-c3ccco3)nn2)c1	.	.	.	.	.	.
Cc1ccc(C(=O)OCC(=O)Nc2ccccc2)cc1NC(=O)c1ccco1	.	.	.	.	.	.
CN(C)c1ccc(S(=O)(=O)N2CCCCC2)cc1NC(=O)COc1ccccc1F	.	.	.	.	.	71.2
O=C(/C=C/c1cccc([N+](=O)[O-])c1)Nc1cc(C(=O)O)cc(C(=O)O)c1	.	62	.	.	.	.
O=C1NC(=S)S/C1=C\C=C\c1ccc([N+](=O)[O-])o1	72	/	.	58	/	/
CCOC(=O)C1=CCC(c2ccc(Cl)cc2)N(S(=O)(=O)c2ccc(C)cc2)C1 (centres undefined)	.	/	/	.	/	/
SMILES	TAAR1 antagonist	OX1R antag-1	GPR7 antagonist	TAAR1 agonist	OX1R antag-2	CHO parental Ca
CC(=O)Nc1ccc(NC(=O)COc2ccc(-c3ccc(C#N)cc3)cc2)cc1	.	.	/	.	.	.
Cc1cc(OCC(=O)Nc2ccncc2)ccc1Cl	.	.	.	.	.	30
CCS(=O)(=O)CCSc1nc2ccccc2s1	.	.	.	.	.	.
CCCCNC(=O)c1sc(=S)n2c1[nH]c(=O)c1ccccc12	.	52	.	.	.	.
O=C(Nc1nccs1)c1ccc(COc2ccccc2Br)o1	.	.	.	.	.	.
COc1ccccc1NS(=O)(=O)c1cc(NC(=O)c2ccc(Cl)nc2)ccc1Cl	55.8	.	.	.	.	.
Cc1cccc(-c2cc(=O)c(C(=O)O)cn2-c2ccc(F)cc2F)c1	.	57.8	/	.	.	.
CCOC(=O)N1CCN(CC(O)COc2ccc3c(c2)CCC3)CC1 (centres undefined)	.	.	.	.	.	.
O=C1C2C3CCC(C3)C2C(=O)N1Cc1ccccc1 (centres undefined)	.	.	.	.	.	.
CCC1(C)CC(C(CC(=O)O)c2ccc(C)cc2)CCO1 (centres undefined)	.	.	.	.	.	.
Cc1c(C(=O)NCc2cccc(Cl)c2)sc(=O)n1Cc1ccc(F)cc1	.	/	/	.	/	/
COC(CNC(=O)C1CCN(S(=O)(=O)c2ccc3nc4c(c(C(=O)O)c3c2)CC(C)CC4)CC1)OC (centres undefined)	.	.	.	.	.	.
O=C(CSc1nc2ccccc2s1)CSc1nc2ccccc2s1	.	45	.	.	.	.
CCC1(c2ccc(OC)cc2)NC(=O)N(CC(=O)N2CCc3ccccc32)C1=O (centres undefined)	.	/	/	64	/	/
C#CCOCCOCCOCCNc1nc(N2CCN(C(=O)CCCCCCCCCCNC(=O)[C@H](CCCCN)n3cc(C[C@@H](C)CC)nn3)CC2)nc(N2CCN(C(=O)CCCCCCCCCCNC(=O)[C@H](CCCCN)n3cc(C[C@@H](C)CC)nn3)CC2)n1	/	.	/	/	.	101
O=C(Nc1ccccc1)c1nc[nH]c1C(=O)NCCNC(=O)c1[nH]cnc1C(=O)Nc1ccccc1	56	65	/	.	.	.
N#CC(C#N)=C1C=CC=CN1/C(=C\c1ccco1)C(=O)c1ccc(Br)cc1	.	61	.	.	.	49
Cc1ccc(C)c(N(CC(=O)NCc2ccco2)C(=O)CCC(=O)Nc2nccs2)c1	.	.	.	.	.	.
c1cnc2ncc3sccc3c2c1	.	.	.	.	.	46
CCOC(=O)c1cnc(Cc2ccccc2)[nH]c1=O	.	.	.	.	.	.
Cn1c(CSc2nc3ccccc3s2)nc2ccccc21	.	41	.	.	.	.
COc1cc(F)cc(-c2ccc3c(c2)c(-c2cccs2)c(-c2cc(OC)cc(OC)c2)n3C)c1	.	.	/	50	.	.
CC(C)N1CCC(C)(C(=O)Nc2ccc(-n3cccc3)cc2)C1 (centres undefined)	.	/	/	.	/	/
COc1ccc(NC(=O)c2c(C(F)(F)F)nn(C)c2SCc2ccccc2Cl)cc1	.	.	.	.	.	45.6
CCc1ccc(O)c(CNCCNCc2cc(CC)ccc2O)c1	.	.	/	42	.	.
O=c1[nH]c2cc3c(cc2cc1CN(Cc1ccc2c(c1)OCO2)Cc1nnnn1CC1CCCO1)OCO3 (centres undefined)	.	49	.	.	.	.
O=C(/C=C/c1ccccc1)NNC(=O)c1cccs1	.	.	.	.	.	.
CN(CC(=O)Nc1ccc(Cl)cc1)C(=O)c1cccc(S(=O)(=O)N2CCN(Cc3ccccc3)CC2)c1	50.4	.	/	.	.	37.1
